14-3-3 Bad PPI – inhibitors of 14-3-3 zeta/Bad binding, primary screen, biochemical, TR-FRET, bovine 14-3-3 zeta; 14-3-3 protein zeta/delta (Bos taurus), P63103; TR-FRET 14-3-3zeta/Dy647-pBad peptide displacement, 1 h; inhibition, % at 21.7 µM; 220,000 compounds, 0.71% hits; AID 781, 2007;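 active = inhibition above about 70%, limit read from the data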;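 note: 0% = full 14-3-3 plus peptide FRET controls and 100% = background without 14-3-3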
Hck-Nef inh – inhibitors of Nef-activated human Hck kinase, primary screen, biochemical, Z-Lyte FRET, 384-well, Hck-YEEI; inhibition, % at 20 µM; Tyrosine-protein kinase HCK (Homo sapiens), P08631; 220,000 compounds, 0.68% hits; Recombinant Hck-YEEI plus Nef, Z-Lyte FRET kinase assay;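 active = Hck-Nef kinase inhibition above about 50%, limit read from the data; inactive = inhibition below that limit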;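 note: 0% = DMSO with Hck plus Nef and 100% = Hck alone without Nef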
RanGTP-Impb inh – inhibitors of RanGTP-importin-beta interaction, primary screen, biochemical, FRET, CFP-Ran, YFP-importin-beta, homogeneous | Ran GTPase (GTP-bound) - importin-beta complex | cell-free CFP-Ran/YFP-importin-beta FRET ratio | inhibition, % (test concentration not listed) | 300,000 compounds, 1.1% hits | AID 2216, 2009;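 active = more than half of the replicate wells show a fall in the fluorescence ratio signal beyond about 16%, limit read from the data, passing the limit was not always enough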;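 note: 0% = DMSO wells and 100% = Ran loaded with GDP instead of GTP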
Tb hexokinase – Trypanosoma brucei hexokinase 1 inhibitors, primary screen, biochemical, G6PDH-coupled NADH absorbance, MLSCN library; 220,000 compounds, 0.11% hits; hexokinase 1 [Trypanosoma brucei]; recombinant TbHK1, G6PDH-coupled NADH A340; inhibition, % at 10 µM;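 active = inhibition of 50% or more in the single-dose primary screen; inactive = inhibition below 50%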
Runt-CBFb FRET – inhibitors of RUNX1 Runt–CBFb binding, primary screen, biochemical, FRET, Cerulean-Runt, Venus-CBFb, uHTS | Runt-related transcription factor 1 (Homo sapiens) + Core-binding factor subunit beta … | Cerulean-Runt/Venus-CBFb FRET ratio 530/480, 1 h | inhibition, % at 20 µM | 220,000 compounds, 0.46% hits | AID 1496, 2009;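 active = inhibition over about 50% at 20 µM in the single-dose screen, limit read from the data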;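 note: 0% = DMSO wells and 100% = excess unlabeled CBFb competitor control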
Target sequence (Q01196 whole entry, looked up): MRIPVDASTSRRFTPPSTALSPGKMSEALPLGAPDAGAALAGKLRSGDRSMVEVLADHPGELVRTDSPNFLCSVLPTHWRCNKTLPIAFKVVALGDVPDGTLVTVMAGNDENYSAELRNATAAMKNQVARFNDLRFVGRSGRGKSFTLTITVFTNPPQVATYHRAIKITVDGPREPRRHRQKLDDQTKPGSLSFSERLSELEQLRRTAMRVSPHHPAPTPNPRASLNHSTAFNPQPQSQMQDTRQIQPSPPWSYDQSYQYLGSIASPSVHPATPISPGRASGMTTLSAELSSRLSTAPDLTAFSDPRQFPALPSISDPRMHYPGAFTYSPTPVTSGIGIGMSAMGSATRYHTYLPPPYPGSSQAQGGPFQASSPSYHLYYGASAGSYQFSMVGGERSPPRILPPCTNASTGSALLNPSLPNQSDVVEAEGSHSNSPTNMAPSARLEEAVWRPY
Target sequence (Q13951 whole entry, looked up): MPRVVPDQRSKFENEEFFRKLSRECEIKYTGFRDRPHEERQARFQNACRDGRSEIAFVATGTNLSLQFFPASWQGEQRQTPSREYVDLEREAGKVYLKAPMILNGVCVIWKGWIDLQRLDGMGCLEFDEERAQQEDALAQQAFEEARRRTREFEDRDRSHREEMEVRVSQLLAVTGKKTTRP
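Assay system: Cerulean-tagged RUNX1 Runt domain (FRET donor) fusion protein / Amount: 100 nM each of Venus-CBFb and Cerulean-Runt domain / Medium: Tris buffer pH 7.5 with salts and BSA / Also added: Venus-CBFb 100 nM / Schedule: 1 h complex formation plus 1 h compound treatment, room temperature / Signal: FRET fluorescence / Read-out: loss of energy transfer signal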
Runt-SMMHC FRET – inhibitors of RUNX1 Runt–CBFb-SMMHC binding, primary screen, biochemical, FRET, Cerulean-Runt, Venus-CBFb-SMMHC, uHTS. Runt-related transcription factor 1 (Homo sapiens) + Core-binding factor subunit beta …. Cerulean-Runt/Venus-CBFb-SMMHC FRET ratio 530/480, 1 h. inhibition, % at 20 µM. 220,000 compounds, 0.74% hits;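 active = mean inhibition across duplicate retests at 20 µM reaching about 50%, limit read from the data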;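 note: 0% = DMSO wells and 100% = wells with excess untagged CBFb-SMMHC; inhibitors lower the FRET ratio by blocking Runt binding to CBFb-SMMHC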
* hit, by the source's call; ? = inconclusive; · = not tested or not shown; + = active, no number; [ ] = dose if it differs, or a comment. Shown are actives, neighbours in structure and some others; about 2.2% of the full set was active somewhere.

SMILES	14-3-3 Bad PPI	Hck-Nef inh	RanGTP-Impb inh	Tb hexokinase	Runt-CBFb FRET	Runt-SMMHC FRET
COc1cc(/C=N/NC(=O)c2ccc(CN3c4cccc5cccc(c45)S3(=O)=O)cc2)cc(OC)c1O	91.8*	13.9	2.6	-17.9	5.9	3.1
O=C(c1ccc2c(=O)n3c(nc2c1)CCCCC3)N1CCc2ccccc21	-1.0	20.6	8.1	-7.9	-2.1	1.5
CCOC(=O)C1(CCCc2ccccc2)CCN(S(=O)(=O)N(C)C)CC1	·	·	2.4	·	·	·
Cc1ccccc1-n1c(=O)c(C#N)cc2c(=O)n3ccccc3nc21	-2.7	+	128.3*	-10.8	18.6	58.7*
COc1ccc(CNC(=O)c2cc3c(=O)n4cccc(C)c4nc3n(CC3CCCO3)c2=N)cc1 (stereo not given)	·	·	76.7*	·	·	·
O=C(N/N=C/c1ccc(OC(=O)c2ccc3c(c2)OCO3)cc1)c1cncc(Br)c1	71.2*	24.9	1.0	26.3	-0.9	1.1
CCn1c(SCC(=O)Nc2ccc3c(c2)oc2ccccc23)nnc1-c1ccc(N)cc1	65.8	0.1	-3.4	-15.8	4.1	-2.4
Cc1cc(NCCN2CCOCC2)n2nc(C)c(-c3ccccc3)c2n1	-1.5	2.8	-0.3	-16.0	-0.2	3.3
CCOC(=S)SCc1cn2ccccc2n1	2.0	10.7	1.4	0.0	·	6.8
CCN1CCN(CC(=O)Nc2nc3ccc(OC)cc3s2)CC1	78.6*[fluorescence artefact?]	7.4	3.1	-10.5	-4.1	-6.9
C=CCn1c(N)c(C(=O)NCC2CCCO2)c2nc3ccccc3nc21 (stereo not given)	-7.5	54.7*	106.7*	-13.7	4.4	46.5
CCc1ccc(-c2ccc(C(=O)C(F)(F)F)[nH]2)cc1	0.6	1.8	2.7	10.4	-1.6	-0.4
CCc1ccc(/C=C2\Oc3c(ccc(O)c3CN3CCN(CCO)CC3)C2=O)cc1	4.5	-21.1	11.9	-37.0	11.7	81.2*
O=[N+]([O-])c1cc(/C=N\O)ccc1Oc1ccc(F)cc1	84.5*	20.1	-3.9	-2.5	1.1	-3.9
COc1ccccc1N1C(=O)C2CC(C)=C(C)CC2C1=O (stereo not given)	-7.2	1.5	-3.3	2.5	-1.3	0.1
COC(=O)C1=CN(Cc2ccc(OC)cc2)C=C(C(=O)OC)C1c1cc(OC)c(OC)c(OC)c1	·	·	12.6	·	·	·
Cc1nc2c(c(=O)n1Cc1ccccc1Cl)c1nc3ccccc3nc1n2Cc1ccco1	·	·	·	·	33.4	20.5
CCc1nc2sc(C#N)c(N)c2c2c1CCCC2	13.9	8.0	3.9	4.3	·	·
O=C(NCCc1nnc2ccc(NCc3cccnc3)nn12)c1ccccc1F	-4.9	-45.1	5.6	-2.8	1.2	2.0
O=C1/C(=C\c2ccco2)NC(=S)N1c1ccccc1	1.5	52.7*	-0.3	-9.8	10.3	-13.0
COc1ccc(-c2nc(CCl)cs2)cc1OC	1.6	1.3	3.2	-8.6	-1.0	-1.8
Cc1ccc(N/C=C2/Sc3ccccc3NC2=O)cc1	-7.9	-2.7	-1.6	-9.9	35.9	-8.1
CCC(C)[C@H](NC(=O)N1CCCCC1)C(=O)OC (stereo not given in full)	-5.6	7.6	23.1*	-9.4	1.4	-5.2
CC(C)CC(c1nnnn1C1CCCC1)N1CCC(C(N)=O)CC1 (stereo not given)	6.9	12.2	?	6.8	-0.4	-3.2
CCN(CC)c1ccc(/C=N/N2CCN(Cc3ccccc3Cl)CC2)cc1	·	·	2.4	·	·	·
SMILES	14-3-3 Bad PPI	Hck-Nef inh	RanGTP-Impb inh	Tb hexokinase	Runt-CBFb FRET	Runt-SMMHC FRET
CCCCSc1nc2c(cnn2-c2ccccc2)c(=O)n1N	-6.0	28.2	-1.4	5.3	-0.4	-0.5
O=C1NC(=S)S/C1=C\c1coc2ccccc2c1=O	-5.8	88.1*	2.4	-17.0	-2.2	-7.5
Cc1ccc2nc(N3CCN(C=O)CC3)nc(-c3ccccc3)c2c1	4.9	12.1	53.9*	-7.6	13.6	87.6*
CC(C)(C)c1ccccc1NC(=O)c1c(O)c2cccc3c2n(c1=O)CC3	-24.0	-3.7	3.3	-1.6	0.6	1.7
CCOC(=O)c1cnc2c(c(C)nn2CC)c1NCCN1CCOCC1	-17.8	6.1	-1.6	-5.8	3.6	-1.1
COc1ccc2nc(NCCNC(=S)NCCCN3CCOCC3)c(C#N)cc2c1	-10.4	17.9	3.7	-3.4	3.1	92.9*
O=C(N/N=C/c1sc(=O)[nH]c1-[n+]1ccc2ccccc2c1)c1ccccc1[O-]	·	·	24.1*	·	·	·
COC(C#CCCN(C)C)(c1ccccc1)c1ccccc1	-13.6	2.7	0.9	1.9	2.5	4.1
COCCCNC(=O)c1cc2c(=O)n3cccc(C)c3nc2n(C(C)C)c1=N	-7.3	166.9*	187.8*	-7.0	17.9	57.4*
O=C1CCC[C@H]2c3[nH]c4ccccc4c3CCN12	·	·	3.3	·	·	·
COC(=O)[C@H]1[C@H]2C[C@H]3c4[nH]c5ccccc5c4CCN3C[C@H]2CC[C@@H]1O	·	·	42.9*	·	·	·
Cc1cccc(OCC(O)Cn2c(N3CCCCC3)nc3c2c(=O)n(C)c(=O)n3C)c1 (stereo not given)	·	·	0.4	·	·	·
CC(=O)c1cc2cc(O)ccc2o1	3.6	73.3*	-2.7	-22.1	32.3	70.1*
Cc1cc2cc(C#N)c(NCCNC(=S)NCCCN3CCOCC3)nc2cc1C	7.7	14.5	?	-0.6	42.7	88.3*
N#Cc1c(CSCC(=O)O)cc(=O)n2c1[nH]c1ccccc12	-4.7	29.9	-10.9	-18.3	4.3	5.5
Cc1cccn2c(=O)c3cc(C(=O)N4CCOCC4)n(C)c3nc12	·	·	3.8	·	·	·
CCN1N=C(C)C=C(c2ccccc2)n2c1nc1ccccc12	0.9	21.5	-0.8	-8.0	2.0	1.7
CCOC(=O)c1c(NC(=O)CSc2ncccn2)sc2c1CCN(Cc1ccccc1)C2	29.4	1.0	135.4*	14.0	106.2*	150.8*
CCOCCCn1c(=NC(C)=O)c(C#N)cc2c(=O)n3cccc(C)c3nc21	-14.3	35.7	123.4*	-14.2	58.7*	88.1*
COc1nc(-c2cccc([N+](=O)[O-])c2)nc2ccccc12	0.4	20.8	-2.9	-2.5	-1.4	-0.4
Cc1cccc(N(C)C(=O)C2CCCN2S(=O)(=O)c2cccc3nsnc23)c1 (stereo not given)	-2.3	16.3	-1.2	-14.7	2.9	-3.0
CCCn1nc(NC(=O)c2cccs2)c2cc3cc(OC)ccc3nc21	91.7*[fluorescence artefact?]	6.7	106.3*	-0.5	63.2*	62.6*

Bioassay records (PubChem)
